# Screening results (PubChem BioAssay)
# Hits are enriched below; roughly 2.9% of the tested compounds scored in any of these assays.
# DENV2 CPE: inhibitors of DENV2 cytopathic effect, primary screen, cell-based, plate reader, single concentration; DENV2-infected cells, cytopathic effect rescue; CPE inhibition, % at 9.99 µM; 350,000 tested, 1.7% active; AID 651640, 2012; in the data active = CPE inhibition above about 20%, passing the limit was not always enough; inconclusive = no clear call, values can overlap the other calls; tested in BHK-21 cells;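 also: 0% = median of neutral control wells and 100% = median of positive control wells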
# SIRT5 block: SIRT5 desuccinylase inhibitors, primary screen, biochemical, fluorescence imaging, single point, set 5. Purified SirT5, succinyl-peptide AMC, trypsin-coupled fluorescence. inhibition, % at 15 µM. 330,000 tested, 1.1% active. AID 652115, 2013; in the data active = inhibition above about 15%; inconclusive = no clear call, values can overlap the other calls
# E-selectin induc: E-selectin induction in HUVECs, primary screen, imaging, HUVEC, immunofluorescence imaging, single point. P16581. normalized: neutral wells 0, TNF-alpha wells 100. activation, % at 7.58 µM. 260,000 tested, 0.37% active. AID 686992, 2013;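 active = mean E-selectin-positive cell signal at least 10% of the positive control, reached in at least 60% of replicates, without over 20% cell loss; inconclusive = no rule given, readout overlaps actives, possibly toxicity-flagged; inactive = the rest, including those meeting only one limit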
# Target sequence (P16581 whole entry, looked up): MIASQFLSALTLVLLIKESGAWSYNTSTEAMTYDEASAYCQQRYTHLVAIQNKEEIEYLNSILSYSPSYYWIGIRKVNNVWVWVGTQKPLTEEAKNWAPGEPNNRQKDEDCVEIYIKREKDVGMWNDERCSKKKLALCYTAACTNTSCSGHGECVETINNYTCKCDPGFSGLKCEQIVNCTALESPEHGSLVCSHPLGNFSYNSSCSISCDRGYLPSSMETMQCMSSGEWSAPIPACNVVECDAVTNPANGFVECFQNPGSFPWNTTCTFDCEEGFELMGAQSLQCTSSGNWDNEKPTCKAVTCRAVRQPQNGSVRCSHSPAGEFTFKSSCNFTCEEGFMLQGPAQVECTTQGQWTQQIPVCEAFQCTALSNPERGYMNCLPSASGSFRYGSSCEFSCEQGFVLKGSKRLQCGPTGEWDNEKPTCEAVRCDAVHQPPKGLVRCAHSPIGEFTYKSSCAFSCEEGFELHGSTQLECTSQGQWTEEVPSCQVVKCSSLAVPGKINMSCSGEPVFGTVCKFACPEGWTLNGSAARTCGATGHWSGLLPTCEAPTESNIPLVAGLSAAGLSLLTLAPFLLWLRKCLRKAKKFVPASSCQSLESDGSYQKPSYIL
#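 Read-out: % PE-positive cells | Test system: HUVEC | Doses: One compound dose added by pin transfer | Buffer or medium: EGM-2 over gelatin coat | Signal: Immunofluorescence imaging | Benchmarks: TNF-alpha, DMSO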
# An asterisk follows results filed as active; ? = inconclusive; / = no result shown.
SMILES,DENV2 CPE,SIRT5 block,E-selectin induc
COc1cccc(Nc2nc(CN3CCOCC3)nc3sc4c(c23)CCCC4)c1,9,22*,0
C[C@@H]1CN([C@H](C)CO)C(=O)c2cc(NC(=O)NC3CCCCC3)ccc2O[C@@H](C)CCCCO[C@H]1CN(C)Cc1ccc2c(c1)OCO2,63*,-2,0
O=C(C[C@@H]1CC[C@H]2[C@@H](COC[C@H](O)CN2S(=O)(=O)c2ccc(Cl)cc2)O1)NCCN1CCCC1,13,1,0
COC(=O)c1ccc(N2CCN(C)CC2)c(NC(=O)COc2ccccc2)c1,-1,-1,/
COc1ccc(-c2nnc(Nc3ccc(S(=O)(=O)Nc4nccs4)cc3)c3ccccc23)cc1,3,-2,/
O=C(c1cc([N+](=O)[O-])ccc1N1CCCCC1)N1CCCC1,/,0,1
COc1cccc(CN2CCNC(=O)C2CC(=O)O)c1OC (configuration not stated),12,-1,4
Cc1nc2ccc(C(=O)NC(C)(C)C)cn2c1N(C)C(=O)CCc1ccccc1,35*,/,0
CCCNC(=O)c1cc2c(c(-c3cccc(-c4ccncc4)c3)n1)[C@H](CCO)N(S(=O)(=O)CC)C2,-1,-1,0
N#C/C(=C\c1cccs1)C(=O)c1ccccc1Cl,78*,-1,0
C[C@@H]1CN([C@H](C)CO)C(=O)c2cc(NC(=O)CCC(F)(F)F)ccc2O[C@H]1CN(C)S(=O)(=O)c1cccs1,?,0,0
O=C(C[C@@H]1C[C@@H]2c3cc(NC(=O)Nc4ccccc4F)ccc3O[C@@H]2[C@H](CO)O1)NC1CCCC1,49*,-7,0
C[C@H](CO)N1C[C@H](C)[C@@H](CN(C)Cc2ccc(C(F)(F)F)cc2)Oc2ccc(NS(C)(=O)=O)cc2CC1=O,-4,16*,0
CC(C)(C)c1ccc(NC(=O)N2CCCN(c3c(Cl)cncc3Cl)CC2)cc1,0,-4,0
COc1ccc(S(=O)(=O)Nc2ccc3c(c2)C(=O)N([C@H](C)CO)C[C@@H](C)[C@@H](CN(C)S(=O)(=O)c2ccc(Cl)cc2)OCCCC[C@H](C)O3)cc1,-11,0,0
C=CCNC(=O)[C@H]1[C@@H]2C(=O)O[C@@H](c3ccccc3)[C@@H](c3ccccc3)N2[C@@H](c2ccccc2OCCO)[C@]12C(=O)Nc1ccc(C#CC3(O)CCCCCC3)cc12,-5,17*,/
C[C@H](CO)N1C[C@H](C)[C@@H](CN(C)Cc2ccc(Cl)c(Cl)c2)Oc2c(NC(=O)CCCCCC(=O)Nc3ccccc3N)cccc2C1=O,-6,-2,324*
C[C@H](CO)N1C[C@H](C)[C@@H](CN(C)S(=O)(=O)c2ccsc2)OCc2ccccc2-c2ccccc2C1=O,8,-1,0
Cc1ccc(NCC(=O)N2CCN(S(=O)(=O)c3ccccc3)CC2)cc1F,-5,-2,32*
C[C@H](CO)N1C[C@H](C)[C@H](CN(C)S(=O)(=O)c2ccccc2)Oc2ccc(NC(=O)Nc3ccc(F)cc3)cc2CC1=O,14,3,41*
CN(C)C(=O)c1ccc(-c2ccccc2[C@H]2[C@H](C#N)N(C(=O)C3CCCCC3)[C@H]2CO)cc1,28*,-1,0
CN(C)CC(=O)N[C@@H]1CC[C@H](CCNC(=O)C2CCCC2)O[C@@H]1CO,54*,2,-1
CC(=O)Nc1ccc(C2=NNC(=Nc3ccc(S(=O)(=O)N4CCOCC4)cc3)SC2)cc1,19,2,/
Cc1noc(NS(=O)(=O)c2ccc(NC(=O)c3cc(=O)c4ccccc4o3)cc2)c1C,2,4,/
COc1cc(C(=O)NCCC(=O)N2CCC3(CC2)NCCc2[nH]cnc23)cc(OC)c1OC,16,-7,/
SMILES,DENV2 CPE,SIRT5 block,E-selectin induc
Cc1ccc(C(=O)COC(=O)c2cccc(O)c2)s1,-6,-2,0
O=c1[nH]c2ccccc2nc1-c1ccc(Cl)cc1,-5,0,1
COc1ccccc1C(=O)NCCC(=O)Nc1ccc(OC(F)(F)F)cc1,-8,102*,/
CN(C)C(CNC(=O)c1c(F)cccc1Cl)c1ccco1 (configuration not stated),21*,9,/
CCOc1cccc(-c2c(C(=O)N/N=C/c3cccnc3)nnn2-c2nonc2N)c1,-1,-1,/
O=C(C1CC1)N1CC(=O)N2[C@@H](CO)[C@H](c3ccc(C#CC4CCCC4)cc3)[C@@H]2C1,-1,1,0
CC1CC(C)CN(C(=O)COC(=O)C2CCN(S(=O)(=O)c3c(Cl)cccc3Cl)CC2)C1 (configuration not stated),5,11,1
CCOC(CNC(=O)c1ccc(CNC(=O)c2ccc(OC)c(OC)c2)cc1)OCC,14,1,/
C[C@@H]1CCCCO[C@@H](CN(C)S(=O)(=O)c2ccccc2)[C@H](C)CN([C@@H](C)CO)C(=O)c2cc(NC(=O)Nc3ccc(F)cc3)ccc2O1,-11,0,0
COc1cc(C(=O)Nc2ccc(C)cc2C(NCC(=O)NN)c2ccccc2)cc(OC)c1OC (configuration not stated),1,19*,0
Cc1csc2nc(NC(=O)c3ccccc3)sc(=O)c12,5,-2,/
OCC(Cc1ccc2c(c1)OCO2)C(CO)Cc1ccc2c(c1)OCO2 (configuration not stated),-2,/,/
O=C(Nc1nc2ccccc2[nH]1)c1ccc(Cl)c([N+](=O)[O-])c1,-3,2,0
O=C(Nc1ccc(-c2ccccc2)cc1)[C@H]1[C@H](CO)[C@H]2Cn3c(cccc3=O)[C@H]2N1CC1CCCCC1,11,102*,4
C[C@H](CO)N1C[C@H](C)[C@@H](CN(C)Cc2ccc(Cl)c(Cl)c2)Oc2c(NC(=O)Nc3ccc(F)cc3)cccc2C1=O,-9,1,1
C=CCNc1nnc(Cl)c2ccccc12,-6,26*,/
COCC(=O)N1[C@H](CO)[C@H]2c3ccccc3NC[C@H]21,32*,0,0
Cc1ccc(S(=O)(=O)Nc2ccc3c(c2)CC(=O)N([C@@H](C)CO)C[C@@H](C)[C@H](CN(C)Cc2ccc(-c4ccccc4)cc2)O3)cc1,15,10,/
CCOC(=O)[C@]12CCC=C1N(Cc1ccc3c(c1)OCO3)C(=O)[C@H](CC(=O)N1CCCCC1)C2,-1,0,0
CC(=O)c1ccc(OCC(=O)N2CCCC2c2ccc3c(c2)OCCCO3)cc1 (configuration not stated),3,7,0
CN1CCCCN2[C@H](C1)[C@H](c1ccc(-c3ccc(F)cc3)cc1)[C@@H]2CO,?,-1,0
c1ccc(-c2cn(CC3CCCCC3)nn2)cc1,-13,-1,/
O=S(=O)(c1cccc(F)c1)N1[C@@H]2CNC[C@H]1C2c1ccc(-c2ccccc2)cc1 (some centres not stated),-5,3,0
CC(C)Cc1ccc(CN2CC[C@@H](NS(=O)(=O)c3ccccc3)C2)cc1,2,-2.2*,/
S=C(Nc1ccccc1)N1CCc2ccccc21,-1,-1,/
SMILES,DENV2 CPE,SIRT5 block,E-selectin induc
COc1ccc(CNC(=O)CCS(=O)(=O)c2ccc3c(c2)NC(=O)C(C)S3)cc1 (configuration not stated),1,4,/
O=C(NCC(O)c1ccccc1)c1ccccc1 (configuration not stated),5,-2,/
COc1ccc(NC(=O)Nc2ccc3c(c2)C(=O)N([C@H](C)CO)C[C@H](C)[C@@H](CN(C)C(=O)Cc2ccccc2)OCCCC[C@@H](C)O3)cc1,68*,0,0
COc1cccc(/C=N/n2c(C3CCCCC3)n[nH]c2=S)c1OC,?,-2,0
CCN(CC(=O)Nc1ccc(S(=O)(=O)N2CCCC2)cc1)Cc1ccccc1,-1,-4,8
CC(=O)N(Cc1ccccc1)c1nc(-c2ccccc2)cs1,-3,-1,/
CC1=NN(C(=O)c2csc(C(C)C)c2)C(O)(C(F)(F)F)C1 (configuration not stated),/,-1,/
C[C@H](CO)N1C[C@H](C)[C@@H](CN(C)C(=O)Nc2ccc(C(F)(F)F)cc2)OCCCC[C@H](C)Oc2ccc(NS(=O)(=O)c3ccc(Cl)cc3)cc2C1=O,0,0,2
